Results as given in ChEMBL document CHEMBL1667730, “Antibacterial and anti-inflammatory activities of 4-hydroxycordoin: potential therapeutic benefits” (J Nat Prod, 2011).
≈ marks a conversion by molar mass, not a printed value. Calls of active or inactive are those of the source. No cut-off for these calls is given here.

Assays:
[1] = test system: Porphyromonas gingivalis; assay: Antibacterial activity against Porphyromonas gingivalis ATCC 33277 after 24 hrs; format: functional
In short: (§1)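 Broth microdilution in THB-HK: 24 h cultures diluted to OD655 0.2, mixed 1:1 with compound (0–40 µg/mL, twofold steps from 0.63), 24 h at 37 °C anaerobic (N2-H2-CO2 80:10:10); growth by OD655 relative to untreated. MIC = lowest concentration with no growth; MBC from no-growth wells plated on THB-HK agar, 5 days anaerobic. Triplicate, two independent experiments.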

[2] = test system: Fusobacterium nucleatum; assay: Antibacterial activity against Fusobacterium nucleatum ATCC 25586 after 24 hrs; format: functional; in short: as §1
[3] = test system: Prevotella intermedia; assay: Antibacterial activity against Prevotella intermedia ATCC 25611 after 24 hrs; format: functional; in short: as §1
[4] = test system: Prevotella intermedia; assay: Antibacterial activity against Prevotella intermedia ATCC 25611 assessed as reduction of bacterial growth at 1.25 ug/ml after 24 hrs; format: functional; set-up: scale not given: the % may be the effect or the level left; in short: as §1
[5] = test system: Porphyromonas gingivalis; assay: Antibacterial activity against 14C-labeled Porphyromonas gingivalis ATCC 33277 assessed as inhibition of adhesion to human GMSM-K cells after 30 mins by scintillation counting; format: functional, cell-based
In short: (§2)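 14C-amino acid-labelled (20 µCi/mL, 16 h, anaerobic) mid-log P. gingivalis washed in PBS pH 7.2, suspended to OD655 0.8 in prereduced PBS; mixed with compound (final 0, 0.2, 1, 5 µg/mL) and added to confluent GMSM-K monolayers for 30 min at 37 °C; unbound cells washed off, bound bacteria released with 0.5 M NaOH, scintillation counted. Triplicate, three independent assays, mean ± SD.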

[6] = test system: Porphyromonas gingivalis; assay: Antibacterial activity against 14C-labeled Porphyromonas gingivalis ATCC 33277 assessed as inhibition of adhesion to human GMSM-K cells at 0.2 ug/ml after 30 mins by scintillation counting; format: functional, cell-based; in short: as §2
[7] = test system: Porphyromonas gingivalis; assay: Antibacterial activity against 14C-labeled Porphyromonas gingivalis ATCC 33277 assessed as inhibition of adhesion to human GMSM-K cells at 1 ug/ml after 30 mins by scintillation counting relative to control; format: functional; details: ATCC 33277, GMSM-K, 0.5 h; in short: as §2
[8] = test system: Porphyromonas gingivalis; assay: Antibacterial activity against 14C-labeled Porphyromonas gingivalis ATCC 33277 assessed as inhibition of adhesion to human GMSM-K cells at 5 ug/ml after 30 mins by scintillation counting relative to control; format: functional; details: ATCC 33277, GMSM-K, 0.5 h; in short: as §2
[9] = test system: U-937; assay: Antiinflammatory activity in human U937 cells assessed as inhibition of LPS-induced IL1-beta production at 5 ug/ml treated 2 hrs before LPS challenge measured after 24 hrs by ELISA; format: functional
In short: (§3)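 PMA-differentiated U937 macrophages (10 ng/mL PMA 48 h, then 24 h rest) at 1 × 10^6 cells/mL in RPMI with 1% FBS; compound (0, 0.2, 1, 5 µg/mL) for 2 h, then A. actinomycetemcomitans ATCC 29522 LPS (1 µg/mL final) for 24 h, 37 °C 5% CO2. Supernatant cytokines and MMP-9 by ELISA (A450, 550 correction). Triplicate, two experiments, t test.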

[10] = test system: U-937; assay: Antiinflammatory activity in human U937 cells assessed as inhibition of LPS-induced IL-8 production at 5 ug/ml treated 2 hrs before LPS challenge measured after 24 hrs by ELISA; format: functional; in short: as §3
[11] = test system: U-937; assay: Antiinflammatory activity in human U937 cells assessed as inhibition of LPS-induced TNFalpha production at 5 ug/ml treated 2 hrs before LPS challenge measured after 24 hrs by ELISA; format: functional; in short: as §3
[12] = test system: U-937; assay: Antiinflammatory activity in human U937 cells assessed as inhibition of LPS-induced IL-6 production at 5 ug/ml treated 2 hrs before LPS challenge measured after 24 hrs by ELISA; format: functional; in short: as §3
[13] = test system: U-937; assay: Antiinflammatory activity in human U937 cells assessed as inhibition of LPS-induced CCL5 production at 5 ug/ml treated 2 hrs before LPS challenge measured after 24 hrs by ELISA; format: functional; in short: as §3
[14] = test system: U-937; assay: Antiinflammatory activity in human U937 cells assessed as inhibition of LPS-induced PGE2 production at 5 ug/ml treated 2 hrs before LPS challenge measured after 24 hrs; format: functional, cell-based
[15] = test system: U-937; assay: Antiinflammatory activity in human U937 cells assessed as inhibition of IL1-beta production at 5 ug/ml after 24 hrs by ELISA; format: functional, cell-based; in short: as §3
[16] = test system: U-937; assay: Antiinflammatory activity in human U937 cells assessed as inhibition of IL-8 production at 5 ug/ml after 24 hrs by ELISA; format: functional, cell-based; in short: as §3
[17] = test system: U-937; assay: Antiinflammatory activity in human U937 cells assessed as inhibition of TNFalpha production at 5 ug/ml after 24 hrs by ELISA; format: functional, cell-based; in short: as §3
[18] = test system: U-937; assay: Antiinflammatory activity in human U937 cells assessed as inhibition of IL-6 production at 5 ug/ml after 24 hrs by ELISA; format: functional, cell-based; in short: as §3
[19] = test system: U-937; assay: Antiinflammatory activity in human U937 cells assessed as inhibition of CCL5 production at 5 ug/ml after 24 hrs by ELISA; format: functional, cell-based; in short: as §3
[20] = test system: U-937; assay: Antiinflammatory activity in human U937 cells assessed as inhibition of PGE2 production at 5 ug/ml after 24 hrs; format: functional, cell-based
[21] = test system: U-937; assay: Antiinflammatory activity in human U937 cells assessed as inhibition of LPS-induced MMP9 production at 1 ug/ml treated 2 hrs before LPS challenge measured after 24 hrs by ELISA; format: functional, cell-based; in short: as §3
[22] = test system: U-937; assay: Antiinflammatory activity in human U937 cells assessed as inhibition of LPS-induced MMP9 production at 5 ug/ml treated 2 hrs before LPS challenge measured after 24 hrs by ELISA; format: functional, cell-based; in short: as §3
[23] = test system: U-937; assay: Antiinflammatory activity in human U937 cells assessed as inhibition of LPS-induced NF-kappaB p65 activation at 5 ug/ml treated 1 hrs before LPS challenge measured after 1 hr; format: functional, cell-based
In short: (§4)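 PMA-differentiated U937 macrophages given compound at 5 µg/mL for 1 h, then A. actinomycetemcomitans LPS at 1 µg/mL for 1 h, 37 °C 5% CO2. Whole-cell extracts adjusted to 1 mg/mL protein; NF-κB p65 and AP-1 activation measured by Trans-AM kits. Unstimulated and compound-free controls included; triplicate, three independent experiments.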

[24] = test system: U-937; assay: Antiinflammatory activity in human U937 cells assessed as inhibition of LPS-induced AP-1 activation at 5 ug/ml treated 1 hrs before LPS challenge measured after 1 hr; format: functional, cell-based; in short: as §4
[25] = Cytotoxicity against human GMSM-K cells assessed as reduction of cell viability at up to 50 ug/ml after 2 hrs by MTT assay; format: cell-based
In short: (§5)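 MTT colorimetric viability assay on GMSM-K epithelial cells and PMA-differentiated U937 macrophages after 2 h exposure to compound at up to 50 µg/mL.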

[26] = test system: U-937; assay: Cytotoxicity against human U937 cells assessed as reduction of cell viability at up to 50 ug/ml after 2 hrs by MTT assay; format: cell-based; details: u-937, 2 h; in short: as §5

SMILES: CC(C)=CCOc1ccc(C(=O)/C=C/c2ccc(O)cc2)c(O)c1
- Activity [1]: Dose-dependent effect
- MBC ([1]; ATCC 33277, 24 h): 10 µg/mL (≈ 30.8 µM)
- MIC ([1]; ATCC 33277, 24 h): 5 µg/mL (≈ 15.4 µM)
- Activity [2]: Dose-dependent effect
- MBC ([2]; ATCC 25586, 24 h): > 40 µg/mL
- MIC ([2]; ATCC 25586, 24 h): 40 µg/mL (≈ 123 µM)
- Activity [3]: Dose-dependent effect
- MBC ([3]; ATCC 25611, 24 h): 5 µg/mL (≈ 15.4 µM)
- MIC ([3]; ATCC 25611, 24 h): 2.5 µg/mL (≈ 7.71 µM)
- Activity [4]: 45%
- inhibition [5]: Dose-dependent effect
- inhibition [6]: inactive
- inhibition at 1 µg/mL [7]: 31%
- inhibition at 5 µg/mL [8]: 36%
- inhibition at 5 µg/mL [9]: 29%
- inhibition at 5 µg/mL [10]: 38%
- inhibition at 5 µg/mL [11]: 23%
- inhibition at 5 µg/mL [12]: 50%
- inhibition at 5 µg/mL [13]: 67%
- inhibition [14]: Active
- inhibition [15]: inactive
- inhibition [16]: inactive
- inhibition [17]: inactive
- inhibition [18]: inactive
- inhibition [19]: inactive
- inhibition [20]: inactive
- inhibition [21]: Active
- inhibition [22]: Active
- inhibition [23]: Active
- inhibition [24]: Active
- Activity [25]: Non-toxic
- Activity [26]: Non-toxic
